Laboratory results as given in ChEMBL document CHEMBL2086393, “Haloenol pyranones and morpholinones as antineoplastic agents of prostate cancer” (Bioorg Med Chem Lett, 2012).
The source made the active and inactive calls. The calls are words filed in the database; no cut-off is given here.

Tests used:
LNCaP [1] = assay: Cytotoxicity against human LNCAP cells assessed as change in cell shape at 5 uM after 72 hrs by phase-contrast microscopic analysis; type: functional, cell-based
Procedure, shortened: (§1)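 LNCaP cells were treated at 5 μM for 72 h. Cells were inspected by eye under phase-contrast microscopy for changes in shape and differentiation, death, and signs of apoptosis or necrosis, compared with a DMSO vehicle control.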

Rattus norvegicus [2] = organism: Rattus norvegicus; assay: Inhibition of iPLA2beta in rat kidney cytosol using arachidonoyl thio-phosphatidylcholine as substrate after 0.5 hrs by spectrophotometry; type: tissue-based
Procedure, shortened: (§2)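 Cytosolic fractions were preincubated with compound at 0–100 μM for 0.5 h. Arachidonoyl thiophosphatidylcholine, a hydrolysable thioester probe of PLA2 activity, was then added to follow enzyme activity.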

LNCaP [3] = assay: Antineoplastic activity against human LNCAP cells after 48 hrs by MTT assay; type: functional, cell-based
Procedure, shortened: (§3)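 LNCaP and PC-3 human prostate cancer cells were exposed to compound for 24, 48 or 72 h, and growth was read as the change in MTT staining. IC50 was calculated from 3–5 experiments, each run in duplicate on separate cell passages.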

LNCaP [4] = assay: Antineoplastic activity against human LNCAP cells after 72 hrs by MTT assay; type: functional, cell-based; procedure, shortened: as §3
LNCaP [5] = assay: Cytotoxicity against human LNCAP cells assessed as cell death at 5 uM after 72 hrs by phase-contrast microscopic analysis; type: functional, cell-based; procedure, shortened: as §1
LNCaP [6] = assay: Cell cycle arrest in human LNCAP cells assessed as decrease in G2/M phase cells at 5 uM after 24 hrs by PI-based flow cytometric analysis relative to control; type: functional
Procedure, shortened: (§4)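 LNCaP cells were treated for 24 h at 5 or 10 μM. Cells were stained with propidium iodide and analysed by flow cytometry for the percentages in G1, S and G2/M phases, compared with control.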

PC-3 [7] = assay: Antineoplastic activity against human PC3 cells after 72 hrs by MTT assay; type: functional, cell-based; conditions: PC-3, 72 h; procedure, shortened: as §3
PC-3 [8] = assay: Antineoplastic activity against human PC3 cells after 48 hrs by MTT assay; type: functional, cell-based; conditions: PC-3, 48 h; procedure, shortened: as §3
PC-3 [9] = assay: Antineoplastic activity against human PC3 cells after 24 hrs by MTT assay; type: functional, cell-based; conditions: PC-3, 24 h; procedure, shortened: as §3
LNCaP [10] = assay: Cytotoxicity against human LNCAP cells assessed as change in cell differentiation at 5 uM after 72 hrs by phase-contrast microscopic analysis; type: functional, cell-based; procedure, shortened: as §1
LNCaP [11] = assay: Cell cycle arrest in human LNCAP cells assessed as increase in G1 phase cells at 5 uM after 24 hrs by PI-based flow cytometric analysis relative to control; type: functional; procedure, shortened: as §4
LNCaP [12] = assay: Cell cycle arrest in human LNCAP cells assessed as increase in G1 phase cells at 10 uM after 24 hrs by PI-based flow cytometric analysis relative to control; type: functional; procedure, shortened: as §4
LNCaP [13] = assay: Cell cycle arrest in human LNCAP cells assessed as decrease in S phase cells at 5 uM after 24 hrs by PI-based flow cytometric analysis relative to control; type: functional; procedure, shortened: as §4
LNCaP [14] = assay: Antineoplastic activity against human LNCAP cells after 24 hrs by MTT assay; type: functional, cell-based; procedure, shortened: as §3
LNCaP [15] = assay: Cell cycle arrest in human LNCAP cells assessed as decrease in S phase cells at 10 uM after 24 hrs by PI-based flow cytometric analysis relative to control; type: functional; procedure, shortened: as §4
PC-3 [16] = assay: Antineoplastic activity against human PC3 cells at 14 to 34 uM by MTT assay; type: functional, cell-based; conditions: TDE = time-dependent effect; procedure, shortened: as §3
LNCaP [17] = assay: Antineoplastic activity against human LNCAP cells at 5 to 13 uM by MTT assay; type: functional, cell-based; conditions: TDE = time-dependent effect; procedure, shortened: as §3
Rattus norvegicus [18] = organism: Rattus norvegicus; assay: Inhibition of iPLA2beta in rat kidney cytosol using arachidonoyl thio-phosphatidylcholine as substrate up to 100 uM after 0.5 hrs by spectrophotometry; type: tissue-based; procedure, shortened: as §2
LNCaP [19] = assay: Induction of apoptosis in human LNCAP cells at 5 uM after 72 hrs by phase-contrast microscopic analysis; type: functional, cell-based; procedure, shortened: as §1
LNCaP [20] = assay: Induction of necrosis in human LNCAP cells at 5 uM after 72 hrs by phase-contrast microscopic analysis; type: functional, cell-based; procedure, shortened: as §1

Row | Structure (SMILES) | Activity (LNCaP [1]) | inhibition (Rattus norvegicus [2]) | IC50 (LNCaP [3]) [µM] | IC50 (LNCaP [4]) [µM] | Activity (LNCaP [5]) | Activity (LNCaP [6]) | IC50 (PC-3 [7]) [µM] | IC50 (PC-3 [8]) [µM] | IC50 (PC-3 [9]) [µM] | Activity (LNCaP [10]) | Activity (LNCaP [11]) | Activity (LNCaP [12]) | Activity (LNCaP [13]) | IC50 (LNCaP [14]) [µM] | Activity (LNCaP [15]) | Activity (PC-3 [16]) | Activity (LNCaP [17]) | inhibition (Rattus norvegicus [18]) | Activity (LNCaP [19]) | Activity (LNCaP [20])
1 | O=C1O/C(=C/Br)CCC1c1ccccc1 (racemic) | inactive | Dose-dependent effect | 5 | 4 | inactive | Active | 6 | 10 | 27 | inactive | Active | Active | Active | 31 | Active | – | – | – | – | –
2 | O=C1CCC/C(=C\Br)O1 | – | – | 5 | 5 | – | – | 14 | 23 | 19 | – | – | – | – | 10 | – | – | – | – | – | –
3 | C#CCN1CC(=O)O/C(=C/Br)C1 | – | – | 29 | 28 | – | – | 7 | 10 | 13 | – | – | – | – | 25 | – | – | – | – | – | –
4 | O=C1O/C(=C/Br)CCC1c1cccc2ccccc12 (racemic) [BROMOENOL LACTONE] | inactive | Dose-dependent effect | 5 | 9 | inactive | Active | 14 | 26 | 34 | inactive | Active | Active | Active | 13 | Active | tde | tde | – | – | –
5 | C#CCN1C/C(=C\Br)OC(=O)[C@@H]1c1ccccc1 | – | – | 3 | 3 | – | Active | 5 | 13 | 15 | – | Active | Active | Active | 8 | Active | – | – | Active | – | –
6 | O=C1O/C(=C/Br)CC[C@H]1c1cccc2ccccc12 | – | – | – | – | – | – | – | – | – | – | – | – | – | – | – | – | – | Active | – | –
7 | C#CCN1C/C(=C\Br)OC(=O)[C@@H]1Cc1ccccc1 | – | – | 26 | 32 | – | – | 39 | 57 | 33 | – | – | – | – | 41 | – | – | – | – | – | –
8 | C#CCN1C/C(=C\Br)OC(=O)[C@H]1c1ccccc1 | – | – | 6 | 3 | – | Active | 3 | 6 | 8 | – | Active | Active | Active | 6 | Active | – | – | inactive | Active | Active
9 | O=C1O/C(=C/Br)CN(Cc2ccccc2)[C@H]1c1ccccc1 | – | – | 4 | 3 | – | – | 4 | 1 | 4 | – | – | – | – | 3 | – | – | – | – | – | –
10 | C#CCN1C/C(=C\I)OC(=O)[C@@H]1c1ccccc1 | – | – | 23 | 20 | – | – | 25 | 21 | 21 | – | – | – | – | 26 | – | – | – | – | – | –
11 | O=C1CCC/C(=C\I)O1 | – | – | 5 | 7 | – | – | 16 | 15 | 32 | – | – | – | – | 9 | – | – | – | – | – | –
